Data from ChEMBL document CHEMBL4014341, “Discovery of a Human Neuromedin U Receptor 1-Selective Hexapeptide Agonist with Enhanced Serum Stability” (J Med Chem, 2017).
pEC50: −log10 of the molar value. Blank lines part the entries; values can stand above or below the compound they belong to. Activity calls are given as the source filed them. The calls are words filed in the database; no cut-off is given here. Square brackets hold non-standard residues; d marks the D form. Peptide text beside a SMILES is read from it. * marks the point of attachment. Bpa = N[C@@H](Cc1ccc(C(=O)c2ccccc2)cc1)C(=O)O; Bip = N[C@@H](Cc1ccc(-c2ccccc2)cc1)C(=O)O; Dip = N[C@H](C(=O)O)C(c1ccccc1)c1ccccc1; 1Nal = N[C@@H](Cc1cccc2ccccc12)C(=O)O; Bta = N[C@@H](Cc1csc2ccccc12)C(=O)O; Acetyl(2-thienyl) = O=C(Cc1cccs1)*

Legend:
Serum = assay: Drug level in rat serum treated with (S)-2-((S)-2-((S)-1-((S)-2-((S)-2-((S)-3-(1H-indol-3-yl)-2-(2-(thiophen-2-yl)acetamido)propanamido)-3-(1H-indol-2-yl)propanamido)-5-guanidinopentanoyl)pyrrolidine-2-carboxamido)-5-guanidinopentanamido)succinamide at 1 mM after 120 mins by RP-HPLC analysis; assay type: ADME, cell-free; settings: 2 h, 1000 µM
Neuromedin-U receptor 1 = molecular target: T1, Neuromedin-U receptor 1 (Mus musculus, UniProt O55040); assay: Agonist activity at mouse NMUR1 expressed in HEK293 cells assessed as induction of calcium mobilization after 18 hrs by Fluo-4 AM dye based FLIPR assay; assay type: functional, cell-based
T1 sequence (O55040 whole entry): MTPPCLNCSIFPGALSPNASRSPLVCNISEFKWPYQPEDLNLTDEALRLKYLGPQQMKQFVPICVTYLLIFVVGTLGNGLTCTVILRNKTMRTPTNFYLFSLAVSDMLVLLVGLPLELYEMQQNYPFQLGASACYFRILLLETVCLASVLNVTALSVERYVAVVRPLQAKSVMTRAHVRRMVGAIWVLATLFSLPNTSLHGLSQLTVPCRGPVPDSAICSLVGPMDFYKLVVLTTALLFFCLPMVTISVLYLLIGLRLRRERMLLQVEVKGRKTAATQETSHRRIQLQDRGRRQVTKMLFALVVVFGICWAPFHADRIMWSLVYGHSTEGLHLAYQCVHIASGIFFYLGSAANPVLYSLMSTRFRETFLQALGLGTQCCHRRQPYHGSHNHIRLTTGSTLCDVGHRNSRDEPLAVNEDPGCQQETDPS

Rattus norvegicus = species: Rattus norvegicus; assay: Stability in rat serum at 1 mM at 120 mins by RP-HPLC/MS analysis
[1] = molecular target: Neuromedin-U receptor 2 (Homo sapiens) (UniProt Q9GZQ4); assay: Agonist activity at human NMUR2 expressed in CHO cells assessed as induction of Ca2+ flux at 10 nM after 18 hrs by Fluo-4 AM dye based FLIPR assay relative to NMU; assay type: functional, cell-based
Outline: (§1)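 Human NMUR1 or NMUR2 stably expressed in CHO cells was assayed by Fluo-4 AM (4 μM, 40 min) FLIPR calcium flux, with cells seeded 18 h before. Peptides were tested at single concentrations of 0.1, 10 or 100 nM. Maximal response is expressed as % of hNMU at 1000 nM (=100%).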

[2] = molecular target: T2, Neuromedin-U receptor 1 (Homo sapiens) (UniProt Q9HB89); assay: Agonist activity at human NMUR1 expressed in CHO cells assessed as induction of Ca2+ flux at 0.1 nM after 18 hrs by Fluo-4 AM dye based FLIPR assay relative to NMU; assay type: functional, cell-based; outline: as §1
T2 sequence (whole entry): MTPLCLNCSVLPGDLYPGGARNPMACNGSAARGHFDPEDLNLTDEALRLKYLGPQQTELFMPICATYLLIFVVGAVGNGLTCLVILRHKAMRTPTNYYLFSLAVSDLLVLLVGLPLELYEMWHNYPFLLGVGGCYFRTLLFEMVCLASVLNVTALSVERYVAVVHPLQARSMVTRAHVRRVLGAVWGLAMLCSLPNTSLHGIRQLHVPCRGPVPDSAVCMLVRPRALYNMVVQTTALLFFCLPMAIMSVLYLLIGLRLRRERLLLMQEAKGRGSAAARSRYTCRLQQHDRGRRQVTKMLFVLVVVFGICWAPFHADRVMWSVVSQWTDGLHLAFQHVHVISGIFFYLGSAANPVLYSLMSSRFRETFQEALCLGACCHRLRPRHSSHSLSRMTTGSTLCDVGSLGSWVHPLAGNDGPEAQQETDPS

[3] = molecular target: T2, Neuromedin-U receptor 1 (Homo sapiens); assay: Agonist activity at human NMUR1 expressed in CHO cells assessed as induction of Ca2+ flux at 0.1 to 10 nM after 18 hrs by Fluo-4 AM dye based FLIPR assay relative to NMU; assay type: functional, cell-based; outline: as §1
[4] = molecular target: Neuromedin-U receptor 2 (Homo sapiens) (UniProt Q9GZQ4); assay: Agonist activity at human NMUR2 expressed in CHO cells assessed as induction of Ca2+ flux at 100 nM after 18 hrs by Fluo-4 AM dye based FLIPR assay relative to NMU; assay type: functional, cell-based; outline: as §1
[5] = molecular target: T2, Neuromedin-U receptor 1 (Homo sapiens); assay: Agonist activity at human NMUR1 expressed in CHO cells assessed as induction of Ca2+ flux at 100 nM after 18 hrs by Fluo-4 AM dye based FLIPR assay relative to NMU; assay type: functional, cell-based; outline: as §1

Sequence of Neuromedin-U receptor 2 (Homo sapiens) (Q9GZQ4 whole entry): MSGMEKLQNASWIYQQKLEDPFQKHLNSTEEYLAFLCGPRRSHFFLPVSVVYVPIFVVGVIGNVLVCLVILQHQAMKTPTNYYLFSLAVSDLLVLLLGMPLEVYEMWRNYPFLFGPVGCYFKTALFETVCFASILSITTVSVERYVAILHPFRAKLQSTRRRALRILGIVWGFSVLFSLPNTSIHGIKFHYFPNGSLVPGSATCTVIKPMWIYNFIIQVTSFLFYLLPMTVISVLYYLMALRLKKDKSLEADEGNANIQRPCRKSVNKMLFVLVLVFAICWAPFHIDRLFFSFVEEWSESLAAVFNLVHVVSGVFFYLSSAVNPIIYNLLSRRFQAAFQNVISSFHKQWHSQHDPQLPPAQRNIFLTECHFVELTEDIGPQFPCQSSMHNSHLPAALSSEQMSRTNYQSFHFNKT

- Drug metabolism (Serum): Metabolite_Detected
SMILES: O=C(Cc1cccs1)N[C@@H](Cc1c[nH]c2ccccc12)C(=O)N[C@@H](Cc1c[nH]c2ccccc12)C(=O)O

- Activity [1]: inactive
SMILES: N=C(N)NCCC[C@H](NC(=O)[C@@H]1CCCN1C(=O)[C@H](CCCNC(=N)N)NC(=O)[C@H](Cc1cccc2ccccc12)NC(=O)[C@H](Cc1c[nH]c2ccccc12)NC(=O)Cc1cccs1)C(=O)N[C@@H](CC(N)=O)C(N)=O ({Acetyl(2-thienyl)}-W[1Nal]RPRN-NH2)

- Activity [2]: Active
- Activity [1]: inactive
SMILES: N=C(N)NCCC[C@H](NC(=O)[C@@H]1CCCN1C(=O)[C@H](CCCNC(=N)N)NC(=O)[C@H](Cc1ccc(C(=O)c2ccccc2)cc1)NC(=O)[C@H](Cc1c[nH]c2ccccc12)NC(=O)Cc1cccs1)C(=O)N[C@@H](CC(N)=O)C(N)=O ({Acetyl(2-thienyl)}-W[Bpa]RPRN-NH2)

- Activity [3]: Active
SMILES: N=C(N)NCCC[C@H](NC(=O)[C@@H]1CCCN1C(=O)[C@H](CCCNC(=N)N)NC(=O)[C@H](Cc1csc2ccccc12)NC(=O)[C@H](Cc1c[nH]c2ccccc12)NC(=O)Cc1cccs1)C(=O)N[C@@H](CC(N)=O)C(N)=O ({Acetyl(2-thienyl)}-W[Bta]RPRN-NH2)

Further lines, the compound ahead of its results:

SMILES: CC(C)C[C@H](NC(=O)[C@H](Cc1ccccc1)NC(=O)[C@H](Cc1ccc(O)cc1)NC(=O)CNC(=O)[C@H](CCCCN)NC(=O)[C@H](CO)NC(=O)[C@H](CCC(N)=O)NC(=O)CNC(=O)[C@@H](NC(=O)[C@H](CO)NC(=O)[C@@H]1CCCN1C(=O)[C@H](CO)NC(=O)[C@H](CCC(N)=O)NC(=O)[C@H](Cc1ccc(O)cc1)NC(=O)[C@H](CCC(=O)O)NC(=O)[C@H](C)NC(=O)[C@H](CCCCN)NC(=O)[C@@H](N)Cc1ccccc1)C(C)C)C(=O)N[C@@H](Cc1ccccc1)C(=O)N[C@@H](CCCNC(=N)N)C(=O)N1CCC[C@H]1C(=O)N[C@@H](CCCNC(=N)N)C(=O)N[C@@H](CC(N)=O)C(N)=O (H-FKAEYQSPSVGQSKGYFLFRPRN-NH2)
- pEC50 (Neuromedin-U receptor 1): 9.38

SMILES: N=C(N)NCCC[C@H](NC(=O)[C@@H]1CCCN1C(=O)[C@H](CCCNC(=N)N)NC(=O)[C@H](Cc1c[nH]c2ccccc12)NC(=O)[C@H](Cc1c[nH]c2ccccc12)NC(=O)Cc1cccs1)C(=O)O ({Acetyl(2-thienyl)}-WWRPR-OH)
- remaining at 2 h, 1000 µM (Rattus norvegicus): 52%
- Drug metabolism (Serum): Metabolite_Detected

SMILES: COc1ccc(C[C@H](NC(=O)[C@H](Cc2c[nH]c3ccccc23)NC(=O)Cc2cccs2)C(=O)N[C@@H](CCCNC(=N)N)C(=O)N2CCC[C@H]2C(=O)N[C@@H](CCCNC(=N)N)C(=O)N[C@@H](CC(N)=O)C(N)=O)cc1 ({Acetyl(2-thienyl)}-WY(Me)RPRN-NH2)
- Activity [1]: inactive

SMILES: N=C(N)NCCC[C@H](NC(=O)[C@@H]1CCCN1C(=O)[C@H](CCCNC(=N)N)NC(=O)[C@H](Cc1ccc(-c2ccccc2)cc1)NC(=O)[C@H](Cc1c[nH]c2ccccc12)NC(=O)Cc1cccs1)C(=O)N[C@@H](CC(N)=O)C(N)=O ({Acetyl(2-thienyl)}-W[Bip]RPRN-NH2)
- Activity [2]: Active
- Activity [1]: inactive

SMILES: N=C(N)NCCC[C@H](NC(=O)[C@@H]1CCCN1C(=O)[C@H](CCCNC(=N)N)NC(=O)[C@@H](NC(=O)[C@H](Cc1c[nH]c2ccccc12)NC(=O)Cc1cccs1)C(c1ccccc1)c1ccccc1)C(=O)N[C@@H](CC(N)=O)C(N)=O ({Acetyl(2-thienyl)}-W[Dip]RPRN-NH2)
- Activity [4]: inactive
- Activity [5]: inactive
